Measurements taken from publication PMC2912405 (Journal of medicinal chemistry, 2010).
Counter-ions that a name gives are not always drawn. Each block holds one molecule with its values, some of them ahead of it.

Assays:
[1] = biological target: T1, purified human LAL (phLAL) (Homo sapiens, UniProt P38571); experiment: In vitro LAL activity assay; format: biochemical; settings: 10 μM compound; Supplemental Figures 1 and 2
T1 sequence (P38571 77-399): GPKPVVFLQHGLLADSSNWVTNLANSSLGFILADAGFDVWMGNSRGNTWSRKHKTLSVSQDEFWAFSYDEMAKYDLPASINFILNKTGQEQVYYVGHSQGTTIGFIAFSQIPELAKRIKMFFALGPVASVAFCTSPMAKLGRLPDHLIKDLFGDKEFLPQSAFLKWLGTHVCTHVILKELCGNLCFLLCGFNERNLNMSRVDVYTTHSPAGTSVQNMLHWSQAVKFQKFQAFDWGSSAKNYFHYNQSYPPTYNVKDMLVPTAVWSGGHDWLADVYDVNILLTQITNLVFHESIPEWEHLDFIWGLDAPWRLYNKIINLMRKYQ

LAL = biological target: T2, LAL (Homo sapiens, UniProt P38571); experiment: LAL activity in lysates of compound-treated cells; format: cell-based; settings: for inhibition of LAL in cell lysates: cells treated continuously ~4 days, Figure 4A; for inhibition of LAL in cell lysates after withdrawal: ~3 days treatment, ~1 day recovery in growth medium, Figure 4B
T2 sequence (P38571 77-399): T1 sequence (P38571 77-399)

phLAL [2] = biological target: T3, phLAL (Homo sapiens, UniProt P38571); experiment: Time-dependence of LAL inhibition; format: biochemical; settings: pre-incubation at 833 nM, 500 nM final, 37 °C; Figure 3
T3 sequence (P38571 77-399): T1 sequence (P38571 77-399)

NPC1 mutant cells = experiment: Filipin LSO assay of cholesterol accumulation; format: cell-based, human; settings: ~3 days treatment, Figure 4C
In short: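 Compound-treated cells (~3 days) stained with filipin. Automated fluorescence imaging at 4 (10×) or 9 (20×) sites per well, 2×2 binning, laser autofocus per site, 12-bit images. After background correction, LSO ratio is integrated thresholded filipin fluorescence within LSOs, normalised to total cell area defined by low-threshold filipin signal.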

[3] = system: apparently normal human fibroblasts; experiment: LipidTOX green neutral lipid accumulation; format: cell-based; settings: normal cells, ~3 days treatment; Figure 4D
In short: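 Normal human fibroblasts kept in MEM (2.2 g/L bicarbonate, 10% FBS) and treated with compound for ~3 days. Stained with LipidTOX green and imaged at 482/35 nm excitation, 536/40 nm emission, 20× 0.5 NA objective, with autofocus per site. LSO ratio is thresholded LipidTOX fluorescence within LSOs, normalised to total cell area from low-threshold filipin signal.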

[4] = biological target: T1, purified human LAL (phLAL); settings: previous studies; cited from earlier work
[5] = biological target: T1, purified human LAL (phLAL); experiment: Lineweaver-Burk analysis of LAL inhibition; format: biochemical; settings: 30 min pre-incubation at 37 °C, 4MUO at various concentrations
In short: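 Recombinant purified human LAL pre-incubated with compound for 30 min at 37 °C in 200 mM sodium acetate pH 5.5, 0.02% Tween-20. Started with varied 4-methylumbelliferyl oleate in Triton X-100 and followed by fluorescence (355/450 nm) for 45 min. Compound levels given as final. Double-reciprocal plots fitted by linear regression, two independent experiments.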

phLAL [6] = biological target: T3, phLAL; settings: earlier study; cited from earlier work
many lipases = settings: cited from earlier work
[7] = system: NPC1- or NPC2-defective mice; settings: ref 5a, 9; cited from earlier work

Molecule: O=C(Oc1nsnc1N1CCOCC1)N1CCCCC1 [Compound 14]
potency and specificity towards LAL [4]: significant potency and specificity towards LAL | inhibition of LAL in cell lysates (LAL): much higher level of inhibition of LAL upon cell lysis than 11, 13, 15, and 17 | time-dependence of inhibition upon pre-incubation with phLAL (phLAL [6]): some time-dependence of inhibition

Molecule: CNC(=O)Oc1ccc2c(c1)[C@]1(C)CCN(C)[C@@H]1N2C [eserine]
inhibition of LAL activity at 10 μM [1]: None of these carbamates inhibited LAL

Molecule: COC(N)=O [methyl carbamate]
inhibition of LAL activity at 10 μM [1]: None of these carbamates inhibited LAL

Molecule: CN(C)C(=O)Oc1cccc([N+](C)(C)C)c1 [neostigmine methyl sulfate]
inhibition of LAL activity at 10 μM [1]: None of these carbamates inhibited LAL

Molecule: CCCCCCCCCCC[C@@H](C[C@@H]1OC(=O)[C@H]1CCCCCC)OC(=O)[C@H](CC(C)C)NC=O [orlistat]
inhibition of lipases (many lipases): potent inhibitor of many lipases

Molecule: β-cyclodextrins
accumulation of cholesterol and other lipids in LSOs [7]: significant reduction | lifespan [7]: significantly extends lifespan

Now from value to molecule, other results behind:

inhibition of LAL activity at 10 μM [1]: None of these carbamates inhibited LAL
Molecule: CN1CCC(OC(=O)Nc2ccc(F)cc2)CC1 [1-methyl-4-piperidinyl-N-(4-fluorophenyl) carbamate]

inhibition of LAL in cell lysates after withdrawal (LAL): maximal potency
Molecule: O=C(Oc1nsnc1N1CCCC1)N1CCCCC1 [Compound 10, 4-(Pyrrolidin-1-yl)-1,2,5-thiadiazol-3-yl piperidine-1-carboxylate]
inhibition of LAL in cell lysates (LAL): much higher level of inhibition of LAL upon cell lysis than 11, 13, 15, and 17 | pre-incubation time-dependence of inhibition (phLAL [2]): significantly higher time-dependence than other compounds

inhibition of LAL in cell lysates after withdrawal (LAL): maximal potency
Molecule: O=C(Oc1nsnc1N1CCCCC1)N1CCCCC1 [Compound 12]
decrease in cholesterol accumulation (NPC1 mutant cells): most potent | inhibition of LAL in cell lysates (LAL): much higher level of inhibition of LAL upon cell lysis than 11, 13, 15, and 17 | increase in neutral lipid accumulation [3]: most potent

type of inhibition [5]: apparent competitive inhibitor
Molecule: O=C(Oc1nsnc1N1CCCCC1)N1CCOCC1 [Compound 13]
potency and specificity towards LAL [4]: significant potency and specificity towards LAL | time-dependence of inhibition upon pre-incubation with phLAL (phLAL [6]): some time-dependence of inhibition

inhibition of LAL in cell lysates (LAL): least potent | inhibition of LAL in cell lysates after withdrawal (LAL): least potent
Molecule: O=C(Oc1nsnc1N1CCOCC1)N1CCOCC1 [Compound 15]
decrease in cholesterol accumulation (NPC1 mutant cells): least potent | potency and specificity towards LAL [4]: significant potency and specificity towards LAL | time-dependence of inhibition upon pre-incubation with phLAL (phLAL [6]): some time-dependence of inhibition | increase in neutral lipid accumulation [3]: least potent

inhibition of LAL in cell lysates after withdrawal (LAL): maximal potency
Molecule: O=C(Oc1nsnc1N1CCCCCC1)N1CCCCC1 [Compound 16]
inhibition of LAL in cell lysates (LAL): much higher level of inhibition of LAL upon cell lysis than 11, 13, 15, and 17

inhibition of LAL activity at 10 μM [1]: None of these carbamates inhibited LAL
Molecule: Cl.NCCCCCCNC(=O)OCc1ccccc1 [benzyl N-(6-aminohexyl) carbamate hydrochloride]

inhibition of LAL activity at 10 μM [1]: None of these carbamates inhibited LAL
Molecule: COc1ccccc1OCC(O)COC(N)=O (stereo not drawn) [guaiacol glyceryl ether carbamate]
